Columns and labels:
[1] = system: A2780 (human ovarian cancer); assay: Antiproliferative activity against drug-sensitive human A2780 cells
[2] = system: U-251; assay: Growth inhibition of U251 cells; type: functional; conditions: Homo sapiens
[3] = system: OVCAR-3; assay: Growth inhibition of OVCAR-3 cells; type: functional; conditions: Homo sapiens
[4] = system: HCT-116; assay: Growth inhibition of HCT116 cells; type: functional; conditions: Homo sapiens
[5] = Growth inhibition of HS 578T cells; type: functional; conditions: Homo sapiens
[6] = system: SK-MEL-2; assay: Growth inhibition of SK-MEL-2 cells; type: functional; conditions: Homo sapiens
[7] = system: LOX IMVI; assay: Growth inhibition of LOX IMVI cells; type: functional; conditions: Homo sapiens
Summary of the method: (§1)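 Tested in the NCI 60 human tumour cell line screen, which was run by NCI. The value for each line is the GI50, the concentration giving 50% growth inhibition. Results are also shown as a mean graph across the full panel.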

[8] = system: T47D; assay: Growth inhibition of T47D cells; type: functional; conditions: Homo sapiens
Summary of the method: as §1

[9] = system: SF-295; assay: (§2) Growth inhibition of SF295 cells; type: functional; conditions: Homo sapiens
[10] = system: SK-OV-3; assay: Growth inhibition of SKOV3 cells; type: functional; conditions: Homo sapiens
[11] = system: EKVX; assay: Growth inhibition of EKVX cells; type: functional; conditions: Homo sapiens
Summary of the method: as §1

[12] = system: SF-268; assay: Growth inhibition of SF268 cells; type: functional; conditions: Homo sapiens
[13] = system: SNB-75; assay: Growth inhibition of SNB75 cells; type: functional; conditions: Homo sapiens
[14] = system: SK-MEL-5; assay: Growth inhibition of SK-MEL-5 cells; type: functional; conditions: Homo sapiens
[15] = system: NCI-H460; assay: Growth inhibition of NCI-H460 cells; type: functional; conditions: Homo sapiens
[16] = system: SF-295; assay: as §2; type: functional; conditions: Homo sapiens; remark: listed apart in the source
Summary of the method: as §1

[17] = system: HCC 2998; assay: Growth inhibition of HCC2998 cells; type: functional; conditions: Homo sapiens
[18] = system: HOP-92; assay: Growth inhibition of HOP92 cells; type: functional; conditions: Homo sapiens
[19] = system: UACC-257; assay: Growth inhibition of UACC257 cells; type: functional; conditions: Homo sapiens
Summary of the method: as §1

[20] = system: BT-549; assay: Growth inhibition of BT549 cells; type: functional; conditions: Homo sapiens
[21] = system: NCI-H23; assay: Growth inhibition of NCI-H23 cells; type: functional; conditions: Homo sapiens
[22] = system: OVCAR-8; assay: Growth inhibition of OVCAR8 cells; type: functional; conditions: Homo sapiens
Summary of the method: as §1

[23] = system: SNB-19; assay: Growth inhibition of SNB19 cells; type: functional; conditions: Homo sapiens
[24] = system: MOLT-4; assay: Growth inhibition of MOLT4 cells; type: functional; conditions: Homo sapiens
Summary of the method: as §1

[25] = system: SF-539; assay: Growth inhibition of SF539 cells; type: functional; conditions: Homo sapiens
Summary of the method: as §1

[26] = system: CCRF-CEM; assay: Growth inhibition of CCRF-CEM cells; type: functional; conditions: Homo sapiens
Summary of the method: as §1

[27] = system: A549; assay: Growth inhibition of A549/ATCC cells; type: functional; conditions: Homo sapiens
[28] = read-out: Log LC50 (the source's name) (converted)

Compound: COc1cc(/C=C/c2cc(O)c(CC=C(C)C)c(O)c2)cc2c1O[C@]1(C)C[C@@H](O)[C@@H](O)C(C)(C)[C@H]1C2 [SCHWEINFURTHIN E]
- IC50 [1]: 0.26 µM
- GI50 [2]: < 0.01 µM
- CC50 [2, 28]: 32.4 µM
- TGI ([2]; read-out: Log TGI (converted)): 3.98 µM
- GI50 ([3]; read-out: GI50): 2.2 µM
- CC50 [3, 28]: 24 µM
- TGI ([3]; read-out: Log TGI (converted)): 8.32 µM
- GI50 ([3]; read-out: pGI50 (converted)): 6.17 µM
- GI50 [4]: 0.0209 µM
- CC50 [4, 28]: 6.92 µM
- TGI ([4]; read-out: Log TGI (converted)): 0.871 µM
- GI50 [5]: < 0.01 µM
- CC50 [5, 28]: > 100 µM
- TGI ([5]; read-out: Log TGI (converted)): 0.363 µM
- GI50 [6]: 3.72 µM
- CC50 [6, 28]: > 100 µM
- TGI ([6]; read-out: Log TGI (converted)): > 100 µM
- GI50 [7]: 0.646 µM
- CC50 [7, 28]: 6.17 µM
- TGI ([7]; read-out: Log TGI (converted)): 2.34 µM
- GI50 [8]: 3.24 µM
- CC50 [8, 28]: > 100 µM
- TGI ([8]; read-out: Log TGI (converted)): > 100 µM
- GI50 [9]: < 0.01 µM
- CC50 [9, 28]: < 0.01 µM
- TGI ([9]; read-out: Log TGI (converted)): < 0.01 µM
- LC50 [10]: 93.3 µM
- GI50 ([10]; read-out: GI50): 2.2 µM
- TGI ([10]; read-out: Log TGI (converted)): 11 µM
- GI50 ([10]; read-out: pGI50 (converted)): 2.75 µM
- GI50 [11]: 2.14 µM
- CC50 [11, 28]: > 100 µM
- TGI ([11]; read-out: Log TGI (converted)): 28.2 µM
- GI50 [12]: 2.63 µM
- CC50 [12, 28]: > 100 µM
- TGI ([12]; read-out: Log TGI (converted)): > 100 µM
- GI50 [13]: 1.74 µM
- CC50 [13, 28]: > 100 µM
- TGI ([13]; read-out: Log TGI (converted)): 20 µM
- GI50 [14]: 0.661 µM
- CC50 [14, 28]: 5.62 µM
- TGI ([14]; read-out: Log TGI (converted)): 2.24 µM
- GI50 [15]: 0.151 µM
- CC50 [15, 28]: > 100 µM
- TGI ([15]; read-out: Log TGI (converted)): > 100 µM
- GI50 [16]: < 0.01 µM
- TGI [16]: < 0.01 µM
- GI50 [17]: 1.02 µM
- CC50 [17, 28]: 6.46 µM
- TGI ([17]; read-out: Log TGI (converted)): 2.57 µM
- GI50 [18]: 0.794 µM
- CC50 [18, 28]: > 100 µM
- TGI ([18]; read-out: Log TGI (converted)): 5.13 µM
- GI50 [19]: 0.166 µM
- CC50 [19, 28]: 37.2 µM
- TGI ([19]; read-out: Log TGI (converted)): 3.63 µM
- GI50 [20]: 1.51 µM
- CC50 [20, 28]: > 100 µM
- TGI ([20]; read-out: Log TGI (converted)): 13.2 µM
- GI50 [21]: 0.24 µM
- CC50 [21, 28]: 13.8 µM
- TGI ([21]; read-out: Log TGI (converted)): 2.34 µM
- GI50 ([22]; read-out: GI50): 2.2 µM
- CC50 [22, 28]: > 100 µM
- TGI ([22]; read-out: Log TGI (converted)): 6.76 µM
- GI50 ([22]; read-out: pGI50 (converted)): 2.51 µM
- GI50 [23]: 11 µM
- CC50 [23, 28]: > 100 µM
- TGI ([23]; read-out: Log TGI (converted)): > 100 µM
- GI50 ([24]; read-out: GI50): < 0.01 µM
- CC50 [24, 28]: > 100 µM
- TGI ([24]; read-out: Log TGI (converted)): < 0.01 µM
- TGI ([24]; read-out: TGI): < 0.01 µM
- GI50 ([24]; read-out: pGI50 (converted)): < 0.01 µM
- GI50 [25]: < 0.01 µM
- TGI ([25]; read-out: Log TGI (converted)): 0.158 µM
- GI50 [26]: < 0.01 µM
- CC50 [26, 28]: > 100 µM
- TGI ([26]; read-out: Log TGI (converted)): 10 µM
- GI50 [27]: < 0.01 µM
- CC50 [27, 28]: > 100 µM

— ChEMBL document CHEMBL1142962, “Antiproliferative prenylated stilbenes and flavonoids from Macaranga alnifolia from the Madagascar rainforest” (J Nat Prod, 2007)
